Data reported in ChEMBL document CHEMBL4020827, “Targeting Multiple Effector Pathways in Pancreatic Ductal Adenocarcinoma with a G-Quadruplex-Binding Small Molecule” (J Med Chem, 2018).

Legend:
Format in all cases: functional
[1] = system: PANC-1; test: Effect on TEAD3 gene expression in human PANC1 cells at 400 nM after 6 hrs by RNA sequence analysis relative to control
Method in brief: (§1)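 RNA-seq: cells seeded overnight in 60 mm plates (PANC-1 0.35 x 10^6, MIA PaCa-2 1.5 x 10^6 cells/well), then exposed to 400 nM compound for 6 or 24 h against untreated controls. Cell lines mycoplasma-free by RNA-capture ELISA and STR-profiled. Differentially expressed genes called at FDR < 0.1.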

[2] = system: MIA PaCa-2; test: Effect on CTBP1 gene expression in human MIAPaCa2 cells at 400 nM after 6 hrs by RNA sequence analysis relative to control
Method in brief: (§2)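 PANC-1 (0.35 x 10^6) or MIA PaCa-2 (1.5 x 10^6) cells seeded overnight in 60 mm plates, then exposed to 400 nM compound for 6 or 24 h; untreated cells as controls. Cells were mycoplasma-free and STR-certified. Differential expression by RNA-seq, called at FDR < 0.1.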

[3] = system: MIA PaCa-2; test: Effect on IQSEC1 gene expression in human MIAPaCa2 cells at 400 nM after 6 hrs by RNA sequence analysis relative to control; method in brief: as §2
[4] = system: MIA PaCa-2; test: Effect on PRDM16 gene expression in human MIAPaCa2 cells at 400 nM after 24 hrs by RNA sequence analysis relative to control
[5] = system: MIA PaCa-2; test: Effect on PCK2 gene expression in human MIAPaCa2 cells at 400 nM after 24 hrs by RNA sequence analysis relative to control
[6] = system: MIA PaCa-2; test: Effect on MAPK12 gene expression in human MIAPaCa2 cells at 400 nM after 6 hrs by RNA sequence analysis relative to control
[7] = system: MIA PaCa-2; test: Effect on PFKL gene expression in human MIAPaCa2 cells at 400 nM after 24 hrs by RNA sequence analysis relative to control
[8] = system: MIA PaCa-2; test: Effect on IQSEC1 gene expression in human MIAPaCa2 cells at 400 nM after 24 hrs by RNA sequence analysis relative to control; method in brief: as §2
[9] = system: MIA PaCa-2; test: Effect on PLXNA1 gene expression in human MIAPaCa2 cells at 400 nM after 6 hrs by RNA sequence analysis relative to control
[10] = system: PANC-1; test: Effect on SHANK2 gene expression in human PANC1 cells at 400 nM after 24 hrs by RNA sequence analysis relative to control; method in brief: as §1
[11] = system: MIA PaCa-2; test: Effect on TEAD3 gene expression in human MIAPaCa2 cells at 400 nM after 24 hrs by RNA sequence analysis relative to control; method in brief: as §1
[12] = system: PANC-1; test: Effect on ULK1 gene expression in human PANC1 cells at 400 nM after 6 hrs by RNA sequence analysis relative to control; method in brief: as §1
[13] = system: MIA PaCa-2; test: Effect on AKT1 gene expression in human MIAPaCa2 cells at 400 nM after 24 hrs by RNA sequence analysis relative to control; method in brief: as §2
[14] = system: PANC-1; test: Effect on FASN gene expression in human PANC1 cells at 400 nM after 6 hrs by RNA sequence analysis relative to control; method in brief: as §2
[15] = system: PANC-1; test: Effect on TP73 gene expression in human PANC1 cells at 400 nM after 6 hrs by RNA sequence analysis relative to control; method in brief: as §1

**Q.** O=C1c2ccc3c4c(c(NCCN5CCCC5)cc(c24)C(=O)N1CCCN1CCOCC1)C(=O)N(CCCN1CCOCC1)C3=O was tested. Which log2FC [1] did it give?
**A.** -0.59

**Q.** And the log2FC [2]?
**A.** -0.52

**Q.** And the log2FC [3]?
**A.** -1.11

**Q.** And the log2FC [4]?
**A.** -3.39

**Q.** What about the log2FC [5] of the same compound?
**A.** -0.82

**Q.** And the log2FC [6]?
**A.** -0.47

**Q.** What about the log2FC [7] of the same compound?
**A.** -1.18

**Q.** And the log2FC [8]?
**A.** -0.53

**Q.** What about the log2FC [9] of the same compound?
**A.** -0.98

**Q.** What about the log2FC [10] of the same compound?
**A.** -0.44

**Q.** And the log2FC [11]?
**A.** -0.66

**Q.** And the log2FC [12]?
**A.** 0.19

**Q.** What about the log2FC [13] of the same compound?
**A.** -0.98

**Q.** And the log2FC [14]?
**A.** -0.73

**Q.** And the log2FC [15]?
**A.** -1.44
